Compound activity from PubChem.
An excerpt weighted towards active compounds, which were near 2.6% of everything screened.
Rad51 HR inh – Rad51 (human) homologous recombination inhibition; Q06609; hRad51 DNA strand exchange, fluorescence dequenching; inhibition, % at 10 µM; hit rate 0.085% among 200,000; AID 1385;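 active means inhibition above 40% at the single screening dose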;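 further: 0% = DMSO control wells and 100% = blanks with heterologous ssDNA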
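Material: Human Rad51 nucleoprotein filaments preassembled on unlabelled ssDNA | Also added: Labelled 47-mer dsDNA for strand exchange | Dosing: Single dose, 10 µM final compound | Schedule: 30-min compound preincubation and 15-min exchange, both room temperature | Technique: Fluorescence dequenching at 485/520 nm | Measure: Percent inhibition relative to plate controls and blanks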
KCC2 mod – KCC2 (human) Cl- transport modulation. Q9H2X9. KCC2 cells, thallium flux FluoZin-2 fluorescence. B-score of Tl+ flux slope (higher = more flux/activation; lower = inhibition) at 10 µM. hit rate 2.2% among 190,000. AID 1456;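 active means thallium flux slope and its plate-corrected score both differing from the plate sample mean at a set confidence after two filtering rounds, in either direction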;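 further: slope of fluorescence scaled to starting intensity during 10 to 20 s after thallium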
Target sequence (Q9H2X9 whole entry, looked up): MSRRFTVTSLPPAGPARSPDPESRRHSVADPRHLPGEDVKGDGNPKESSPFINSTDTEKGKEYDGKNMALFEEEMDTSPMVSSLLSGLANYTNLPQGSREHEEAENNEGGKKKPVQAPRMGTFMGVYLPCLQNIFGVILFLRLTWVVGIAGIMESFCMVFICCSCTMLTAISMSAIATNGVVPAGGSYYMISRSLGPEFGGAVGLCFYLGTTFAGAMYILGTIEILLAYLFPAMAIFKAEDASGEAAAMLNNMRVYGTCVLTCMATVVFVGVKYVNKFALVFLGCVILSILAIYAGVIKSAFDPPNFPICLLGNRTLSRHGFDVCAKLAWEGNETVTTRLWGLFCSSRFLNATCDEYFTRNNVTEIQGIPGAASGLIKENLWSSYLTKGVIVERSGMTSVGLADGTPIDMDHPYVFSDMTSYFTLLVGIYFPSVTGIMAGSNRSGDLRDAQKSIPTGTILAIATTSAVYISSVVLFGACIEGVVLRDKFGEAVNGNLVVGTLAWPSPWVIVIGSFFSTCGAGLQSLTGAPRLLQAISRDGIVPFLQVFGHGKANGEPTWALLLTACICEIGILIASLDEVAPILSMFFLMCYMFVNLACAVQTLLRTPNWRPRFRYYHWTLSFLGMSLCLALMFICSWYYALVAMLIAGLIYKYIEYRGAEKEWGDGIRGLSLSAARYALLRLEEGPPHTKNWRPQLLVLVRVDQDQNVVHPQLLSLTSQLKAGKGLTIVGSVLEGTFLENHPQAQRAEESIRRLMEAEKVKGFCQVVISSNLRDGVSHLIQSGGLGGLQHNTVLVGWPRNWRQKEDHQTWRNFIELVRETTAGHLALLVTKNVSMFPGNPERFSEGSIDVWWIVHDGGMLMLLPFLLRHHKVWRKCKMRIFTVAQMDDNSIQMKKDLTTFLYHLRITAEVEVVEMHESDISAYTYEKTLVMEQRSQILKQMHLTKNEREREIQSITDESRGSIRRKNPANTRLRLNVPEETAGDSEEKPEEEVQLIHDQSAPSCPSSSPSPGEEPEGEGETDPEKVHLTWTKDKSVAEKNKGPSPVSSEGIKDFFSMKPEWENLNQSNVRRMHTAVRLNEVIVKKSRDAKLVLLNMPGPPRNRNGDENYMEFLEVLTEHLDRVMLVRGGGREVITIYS
CHT allo act – allosteric activators of human choline transporter CHT; Q9GZV3; CHT-expressing cells, membrane potential dye, choline EC20; active compounds read high; LV-AA mutant CHT in HEK293 cells; B-score at 10 µM; hit rate 0.49% among 310,000; AID 488977;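 active means initial fluorescence not abnormally high and integrated response B-score, plate-corrected, over 3 SD above library mean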
CHT inh – human CHT choline transport inhibition; Q9GZV3; CHT-expressing cells, membrane potential dye, choline response; active compounds read low; B-score at 10 µM; hit rate 0.86% among 310,000; AID 488975;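 active means B-score over 3 SD under the library average, and starting fluorescence ratio not unusually high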;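 further: choline stimulus applied at its EC90 after an EC20 pre-addition; B-score computed on integrated fluorescence ratio after choline addition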
KCC2 sec1 – confirmation of human KCC2 transport modulators; shares compounds with KCC2 mod; HEK293-KCC2, thallium flux, FluoZin2 fluorescence; active compounds read high; normalised thallium flux (F/F0 slope) at 10 µM; hit rate 15% among 3,700; AID 1713;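 active means thallium flux slope above the same plate's solvent-only control mean plus 3 SD; inconclusive means the two replicate wells disagree; inactive means no significant difference from solvent-only control wells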
KCC2 bumet counter – bumetanide-insensitive thallium flux in KCC2 cells with ouabain, counter-screen; shares compounds with KCC2 mod; HEK293-KCC2 + bumetanide/ouabain, thallium flux FluoZin2; active compounds read high; normalized thallium flux at 10 µM; hit rate 49% among 3,700; AID 1714;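 active means thallium entry rate above the same plate's blocked-transporter control wells by more than 3 SD; inconclusive means the two repeat wells disagree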;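 further: raw slope of fluorescence over initial fluorescence between 10 and 20 s after thallium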
KCC2 sec2 – confirmation of human KCC2 transport modulators; hit rate 23% among 3,700; HEK293-KCC2, thallium flux FluoZin2 fluorescence; actives lie on both sides; F/F0 rise rate, 10–20 s post-thallium; normalized thallium flux at 10 µM; shares compounds with KCC2 mod;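 active means thallium flux slope more than 3 SD above or below the plate's solvent-only control mean, mostly below; inconclusive means the two repeat wells disagreed; inactive means no significant shift from solvent-only controls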;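 further: raw slope with 0.1% DMSO as baseline and bumetanide as block control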
HEK counter1 – parental HEK flux effect, counter-screen | HEK293 parental cells, thallium flux FluoZin2, ouabain; baseline-ratio fluorescence slope, 10–20 s after thallium | hit rate 46% among 3,700 | shares compounds with KCC2 mod | thallium flux rate (normalised fluorescence) at 10 µM;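 active means thallium flux rate significantly above the same plate's solvent-only control wells, beyond their mean plus 3 SD; inconclusive means the two replicate wells gave conflicting results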
KCC2 retest ouab – modulates human KCC2 on retest with ouabain; shares compounds with KCC2 mod; HEK293-KCC2, thallium flux FluoZin2 fluorescence; bidirectional: low = inhibitor, high = activator; raw Tl+ flux slope (below DMSO = inhibition, above = activation) at 10 µM; hit rate 48% among 3,700; AID 1717;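 active means thallium flux slope beyond 3 SD from same-plate DMSO control mean in most replicates, usually higher, sometimes lower; inconclusive means repeat tests gave conflicting results; inactive means no significant difference from controls in most replicates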;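 further: slope of initial-normalized fluorescence between seconds 10 and 20 after thallium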
HEK293 Tl flux2 – counter-screen for KCC2 modulators: effect in parental HEK293 cells; thallium flux slope at 10 µM; hit rate 33% among 3,700; shares compounds with KCC2 mod; thallium flux FluoZin-2 fluorescence slope;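 active means thallium flux slope above the same plate's solvent-control mean plus 3 SD in both duplicate wells; inconclusive means duplicate wells that disagreed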;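 further: run without ouabain in cells lacking the KCC2 cotransporter; slope of fluorescence scaled to its starting value between 10 and 20 s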
* marks the source's active call; other numbers are inactive results; i = inactive; u = inconclusive; x = no result shown.

SMILES | Rad51 HR inh | KCC2 mod | CHT allo act | CHT inh | KCC2 sec1 | KCC2 bumet counter | KCC2 sec2 | HEK counter1 | KCC2 retest ouab | HEK293 Tl flux2
CCCn1c(=S)[nH]c2cc(C(=O)N3CCN(C(=O)OCC)CC3)ccc2c1=O | x | x | i | i | x | x | x | x | x | x
CC1CCCCN1S(=O)(=O)c1ccc(C(=O)Nc2nnc(-c3ccncc3)o2)cc1 (stereo not drawn) | 19 | -0.47 | i | i | x | x | x | x | x | x
CCOC(=O)c1ccc(NC(=O)CCOc2ccc(OC)cc2)cc1 | -14 | x | i | i | 0.0058 | 0.0047 | 0.03 | 0.0072 | 0.018 | 0.011
COC(=O)c1sc(NC(=S)NC(=O)c2ccccc2C)nc1C | -8 | 92* | i | i | 0.05* | 0.15* | 0.042* | 0.1* | 0.088* | 0.033*
O=C(O)CCn1c(SCc2ccccc2)nc2ccccc21 | 12 | -4.2* | i | i | 0.0079 | 0.0059 | 0.035 | 0.0072 | 0.015* | 0.01
Cc1nn(-c2ccccc2)nc1C(=O)NNC(=O)c1ccc(C(F)(F)F)cc1 | -22 | 22* | i | i | 0.023* | 0.097* | 0.035 | 0.035* | 0.055* | 0.017*
O=C(NC(=S)Nc1ccc(N2CCOCC2)cc1)c1cccs1 | -2 | 3.1* | i | i | 0.0097 | 0.033* | 0.032 | u | 0.023 | 0.011
Nc1nc(SCC(=O)c2cc(F)ccc2F)n[nH]1 | -2 | -0.54 | i | i | x | x | x | x | x | x
Cn1cc(Cl)c(C(=O)NC(=S)Nc2sc3c(c2C#N)CCCCC3)n1 | -6 | 11* | i | i | 0.0074 | 0.021* | u | 0.019* | 0.033* | 0.021*
COc1ccc(C(=O)NC(=S)N(C)C2CCCCC2)cc1Br | x | x | i | i | x | x | x | x | x | x
Cc1ccc(-c2n[nH]c(=S)n2/N=C/C=C\c2ccccc2[N+](=O)[O-])cc1 | 2 | 7.7* | i | i | 0.0075 | 0.0092* | 0.033 | 0.011* | u | 0.014*
Cc1ccc(C)c(N(C)C(=O)COc2cc(=O)n(C)c3ccccc23)c1 | -11 | -4.1* | i | i | 0.0082 | 0.0055 | 0.029 | 0.0063 | 0.021 | 0.0092
CCC(c1nnc(SCc2nc3ccccc3s2)n1Cc1ccccc1)N(C)C (stereo not drawn) | -7 | x | i | i | 0.015 | 0.0046 | u | 0.0066 | 0.014 | 0.0099
CCN(CC)c1ccc(/C=N/NC(=S)NC)c(O)c1 | x | 5.1* | i | i | 0.0091 | 0.013* | 0.031 | u | 0.022 | 0.01
CCOC(=O)C1=C(C)Nc2nnnn2C1c1cccnc1 (stereo not drawn) | -5 | x | i | i | 0.0066 | 0.004 | 0.028 | 0.0074 | 0.018 | 0.01
Cc1cccc(C)c1OCC(=O)NNC(=O)CCNC(=O)c1ccco1 | x | x | i | i | x | x | x | x | x | x
CC(CCc1ccccc1)NC(=S)NC(=O)c1ccco1 (stereo not drawn) | -4 | 103* | i | i | 0.035* | 0.09* | 0.07* | 0.07* | 0.076* | 0.068*
CCN(CC)CCn1c(=N)n(CCOc2ccccc2)c2ccccc21 | 5 | x | i | i | x | x | x | x | x | x
COc1ccccc1-n1cnc2cc(NCc3ccccc3O)ccc21 | x | -0.51 | i | i | x | x | x | x | x | x
COc1ccc(C(=O)CCN2CCN(c3ccc(OC)cc3)CC2)cc1 | x | x | i | i | x | x | x | x | x | x
Cc1c(CNCCC2=CCCCC2)c(C(=O)O)c(C)n1Cc1ccccc1 | x | 0.015 | i | i | x | x | x | x | x | x
Cc1ccc(C(=O)CC2(O)C(=O)N(C)c3ccc(Br)cc32)c(C)c1 (stereo not drawn) | 5 | -3.6* | i | i | 0.0086 | u | 0.031 | 0.009* | 0.022 | 0.01
Cn1c(-c2ccccc2)n[nH]c1=S | 16 | 0.15 | i | i | x | x | x | x | x | x
CC(C(=O)NCc1cccnc1)c1ccc([N+](=O)[O-])cc1 (stereo not drawn) | x | x | i | i | x | x | x | x | x | x
COC(=O)c1ccc(OC)c(CN2CCCN(Cc3cc(C)ccc3C)S2(=O)=O)c1 | x | x | i | i | x | x | x | x | x | x
SMILES | Rad51 HR inh | KCC2 mod | CHT allo act | CHT inh | KCC2 sec1 | KCC2 bumet counter | KCC2 sec2 | HEK counter1 | KCC2 retest ouab | HEK293 Tl flux2
Cc1ccc(/C=C2\S/C(=N/S(=O)(=O)c3cccs3)NC2=O)cc1 | -3 | 5.7* | i | i | 0.0067 | 0.016* | 0.03 | 0.014* | u | 0.016*
CCCn1c(N)c(N(CCOC)C(=O)c2ccc(F)cc2F)c(=O)[nH]c1=O | x | x | i | i | x | x | x | x | x | x
COc1ccc(/C=C2\C(=O)NC(=S)N2C(=O)c2ccc(C)cc2)cc1 | x | 7.5* | i | i | 0.0062 | 0.021* | 0.039* | 0.019* | 0.028* | 0.021*
CN(CCO)c1cc(Sc2nc3ccccc3s2)c2nonc2c1[N+](=O)[O-] | -1 | x | i | i | 0.006 | 0.015* | 0.033 | 0.014* | u | 0.017*
COC(=O)[C@@H](NC(=O)O[C@@H]1C(=O)c2cc(Br)ccc2O[C@H]1c1cccc(OC)c1)C(C)C | x | 9.3* | i | i | 0.0063 | 0.013* | 0.03 | 0.015* | u | u
CCOc1ccccc1NC(=S)N(CCCN1CCOCC1)Cc1cn(C)c2ccccc12 | x | -4.7* | i | i | 0.0073 | 0.0047 | 0.029 | u | 0.019 | 0.011
CNC(=S)N/N=C(\C)c1ccc(C(C)(C)C)cc1 | -10 | 5.7* | i | i | 0.0093 | 0.018* | 0.032 | 0.022* | u | 0.013*
N=c1c(C(=O)NC2CCCCC2)cc2c(=O)n3ccccc3nc2n1Cc1ccccc1 | x | x | i | i | x | x | x | x | x | x
COc1cccc(CC2CC(=O)N(c3ccc4c(C)cc(=O)oc4c3)C2=O)c1 (stereo not drawn) | 12 | 1.6 | i | i | x | x | x | x | x | x
CC(NC(=O)c1ccnc(C(C)(C)C)c1)c1ccccc1 (stereo not drawn) | -3 | 0.55 | i | i | 0.019 | u | u | 0.0071 | 0.015 | 0.0094
COc1ccc(N2CCN(CCCn3c(=S)[nH]c4ncccc4c3=O)CC2)cc1 | -4 | 8.9* | i | i | 0.0071 | 0.032* | 0.037 | 0.02* | 0.031* | 0.018*
O=C(NNC(=O)c1cccnc1Cl)c1ccc(F)cc1 | x | x | i | i | x | x | x | x | x | x
COc1ccc(CN(C(=O)c2cc3ccccc3oc2=O)C2CCS(=O)(=O)C2)cc1 (stereo not drawn) | x | 0.35 | i | i | x | x | x | x | x | x
S=c1nc(-c2ccc(Br)cc2)[nH]c2ccccc12 | 16 | 93* | i | i | 0.047* | 0.13* | 0.078* | 0.12* | 0.11* | 0.092*
CCOC(=O)CC1C(=O)NCCN1c1nc2c(C)cccn2c(=O)c1/C=C1\SC(=S)N(CC(C)C)C1=O (stereo not drawn) | i | -9* | x | x | 0.00069* | -0.0059* | 0.014* | -0.0023* | -0.0016* | 0.0041*
COc1ccc(-n2c(=S)[nH]c3cc(C(=O)N4CCN(c5ccccc5)CC4)ccc3c2=O)cc1 | x | x | i | i | x | x | x | x | x | x
O=C(Nc1cccc(Cl)c1)N1CCN(Cc2ccccc2)CC1 | -3 | -4.6* | i | i | 0.0072 | 0.0054 | 0.03 | 0.0072 | 0.029* | u
